Assay results pooled from the literature.
Compare with care: the assays were run in different laboratories.
Effect on: metabolic stability
Species: mouse

C=CCn1c(=O)c2cnc(Nc3ccc(N4CCN(C)CC4)cc3)nc2n1-c1ccc2c(n1)[C@@](O)(CC)CC2
half-life (hepatocytes): 91 min

CC(C)(C)OC(=O)N1CCC(Oc2ccc3c(=O)c4c(Cl)cc(F)cc4[nH]c3c2)CC1
half-life (liver microsomes; 1 µM; pH 7.4): > 60 min

CCN(CC)CCNC(=O)c1c(C)[nH]c(/C=C2\C(=O)Nc3ccc(F)cc32)c1C
half-life (liver microsomes; 1 µM): 12.6 min

O=c1c2ccc(Oc3ccc(OC(F)(F)F)cc3)cc2[nH]c2ccc(Cl)c(F)c12
half-life (liver microsomes; 1 µM; pH 7.4): > 60 min

Cc1c(C)n(Cc2cccc(OC(C)(C)C(=O)O)c2)c2ccc(C(=O)N[C@@H](C)c3ccc(C(C)(C)C)cc3)cc12
half-life (liver microsomes): > 60 min

O=c1c2c(F)cc(Cl)cc2[nH]c2cccc(Oc3ccc(OC(F)(F)F)cc3)c12
half-life (liver microsomes; 1 µM; pH 7.4): > 60 min

Cc1cc(-c2ccnc3[nH]cc(F)c23)ccc1[C@@]1(O)[C@H](C)CNC[C@@H]1C
half-life (liver microsomes): 8 min

Cc1ccc(CCC(=O)Nc2nnc(S(N)(=O)=O)s2)cc1
half-life (liver microsomes): > 120 min

O=c1c2c([nH]c3cc(OCc4ccc(OC(F)(F)F)cc4)ccc13)CCCC2
half-life (liver microsomes; 1 µM; pH 7.4): > 60 min

NS(=O)(=O)c1nnc(NC(=O)CCC2CC3CCC2C3)s1 (stereo not drawn)
half-life (liver microsomes): 46 min

O=C1CCC(N2Cc3cc(C4CCN(Cc5ccccc5)CC4)ccc3C2=O)C(=O)N1 (stereo not drawn)
half-life (liver microsomes; 1 µM): > 60 min

C[C@@H]1CNC[C@H](C)[C@@]1(O)c1ccc(-c2ccnc3[nH]cc(F)c23)cc1
half-life (liver microsomes): 49 min

O=c1c2cc(Cl)c(CO)cc2[nH]c(=S)n1Cc1cccnc1
half-life (liver microsomes; 1 µM; pH 7.4): 29.5 min

CC(=O)N1C[C@@H](C)[C@](O)(c2c(C)cc(-c3ccnc4[nH]cc(F)c34)cc2F)[C@@H](C)C1
half-life (liver microsomes): 3.5 min

O=c1c2ccc(Oc3ccc(OC(F)(F)F)cc3)cc2[nH]c2ccc(F)c(Cl)c12
half-life (liver microsomes; 1 µM; pH 7.4): > 60 min

O=C(Oc1coc(CSc2ncccn2)cc1=O)c1ccc([N+](=O)[O-])cc1
half-life (liver microsomes): < 1 min

COc1ccc(Oc2ccc3c(=O)c4c(F)cc(Cl)cc4[nH]c3c2)cc1
half-life (liver microsomes; 1 µM; pH 7.4): > 60 min

O=c1c2cc(Cl)ccc2[nH]c(=S)n1Cc1cccnc1
half-life (liver microsomes; 1 µM; pH 7.4): 27 min

Cc1[nH]c(C)c(S(=O)(=O)Nc2ccc(C(F)(F)F)c(Cl)c2Cl)c1C(=O)N1CCC(F)(F)C1
half-life (liver microsomes): 44 min

Cc1ccc2[nH]c(=S)n(Cc3cccnc3)c(=O)c2c1
half-life (liver microsomes; 1 µM; pH 7.4): 4.9 min

Cc1cc(-c2ccnc3[nH]cc(F)c23)cc(F)c1[C@@]1(O)[C@H](C)CN(C)C[C@@H]1C
half-life (liver microsomes): 1.7 min

O=c1c2ccc(OCc3ccc(OC(F)(F)F)cc3)cc2[nH]c2cc(Cl)cc(F)c12
half-life (liver microsomes; 1 µM; pH 7.4): > 60 min

Cc1cc(-c2ccnc3[nH]cc(F)c23)cc(F)c1[C@@]1(O)[C@H](C)CNC[C@@H]1C
half-life (liver microsomes): 18.9 min

O=c1c2cc(Cl)ccc2[nH]c(=S)n1Cc1ccc(-c2nnn[nH]2)nc1
half-life (liver microsomes; 1 µM; pH 7.4): > 186 min

CC(C)n1ncc2c(C(=O)NCC3(C)CNC3)cc(C3CC3)nc21
half-life (liver microsomes): > 145 min

C[C@@H]1CNC[C@H](C)[C@@]1(O)c1ccc(-c2ccnc3[nH]cc(F)c23)cc1F
half-life (liver microsomes): 30.1 min

CCN(CC)CCOc1ccc2c(=O)c3c([nH]c2c1)CCCC3
half-life (liver microsomes; 1 µM; pH 7.4): > 60 min

Cc1[nH]c(C)c(S(=O)(=O)Nc2ccc(C(F)(F)F)c(Cl)c2)c1C(=O)N1CCC(F)(F)C1
half-life (liver microsomes): 11.7 min

Nc1nnc(-c2ccccc2O)cc1N1CCN(Cc2ccc(N3CCC(CN4CCN(c5ccc6c(c5)C(=O)N(C5CCC(=O)NC5=O)C6=O)CC4)CC3)c(F)c2)CC1 (stereo not drawn)
half-life (liver microsomes; 1 mM): 59 min

OCc1ccc(-c2nn(Cc3ccccc3)c3ccccc23)o1
half-life (hepatocytes): 1.89 min
